Structures can show the parent of a compound that is named as a salt. Active and inactive are the calls of the source. The calls are words filed in the database; no cut-off is given here.
Tests used:
[1] = biological target: T1, D(2) dopamine receptor (Homo sapiens, UniProt P14416); test: Agonist activity at human dopamine D2L receptor expressed in HEK293 cells assessed as inhibition of forskolin-induced cAMP accumulation after 30 mins by LANCE assay; format: functional, cell-based
[2] = biological target: D(1B) dopamine receptor (Homo sapiens, UniProt P21918); test: Displacement of [3H]SCH23390 from human dopamine D5 receptor transfected in HEK293 cells after 2 hrs by scintillation counting analysis; format: cell-based
[3] = biological target: T2, D(4) dopamine receptor (Homo sapiens, UniProt P21917); test: Displacement of [3H]spiperone from human dopamine D4 receptor transfected in HEK293 cells after 2 hrs by scintillation counting analysis; format: cell-based
T2 sequence (P21917 whole entry): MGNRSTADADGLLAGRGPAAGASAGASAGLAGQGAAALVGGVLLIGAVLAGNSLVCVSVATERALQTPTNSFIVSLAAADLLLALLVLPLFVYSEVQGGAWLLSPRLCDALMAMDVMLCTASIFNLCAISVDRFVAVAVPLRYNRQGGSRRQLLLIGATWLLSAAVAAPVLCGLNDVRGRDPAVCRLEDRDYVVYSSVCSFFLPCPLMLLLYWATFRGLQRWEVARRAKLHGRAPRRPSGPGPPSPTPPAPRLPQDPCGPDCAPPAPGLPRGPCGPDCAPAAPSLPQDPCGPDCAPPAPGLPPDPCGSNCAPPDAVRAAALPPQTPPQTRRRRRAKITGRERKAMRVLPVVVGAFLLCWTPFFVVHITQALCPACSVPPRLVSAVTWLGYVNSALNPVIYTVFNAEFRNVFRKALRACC

[4] = biological target: D(3) dopamine receptor (Homo sapiens, UniProt P35462); test: Displacement of [3H]spiperone from human dopamine D3 receptor transfected in HEK293 cells after 2 hrs by scintillation counting analysis; format: cell-based
[5] = biological target: T1, D(2) dopamine receptor; test: Displacement of [3H]spiperone from low-affinity state of human dopamine D2S receptor transfected in HEK293 cells after 2 hrs by scintillation counting analysis; format: cell-based
[6] = biological target: T1, D(2) dopamine receptor; test: Displacement of [3H]spiperone from low-affinity state of human dopamine D2L receptor transfected in HEK293 cells after 2 hrs by scintillation counting analysis; format: cell-based
[7] = biological target: T1, D(2) dopamine receptor; test: Displacement of [3H]spiperone from high-affinity state of human dopamine D2L receptor transfected in HEK293 cells after 2 hrs by scintillation counting analysis; format: cell-based
[8] = biological target: D(1A) dopamine receptor (Homo sapiens, UniProt P21728); test: Displacement of [3H]SCH23390 from human dopamine D1 receptor transfected in HEK293 cells after 2 hrs by scintillation counting analysis; format: cell-based
[9] = species on record: Homo sapiens; test: Selectivity ratio of Ki for human dopamine D1-like receptor to Ki for human dopamine D2-like receptor
[10] = system: Nucleic Acid; test: Ratio of drug level from striatum to cortex of Sprague-Dawley rat at 4.5 +/- 3.6 nM after 35 mins by autoradiographic analysis in presence of dopamine D2/3 receptor antagonist raclopride
Outline: (§1)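 Rat brain slice autoradiography with 10 μM raclopride co-incubated to define nonspecific binding. Slices were preincubated 15 min at rt in Tris buffer (5 mM KCl, 2 mM CaCl2, 2 mM MgCl2, 120 mM NaCl, pH 7.4). They were then exposed 35 min at 37 °C to radioligand at about 5 nM, washed ice-cold, and imaged on phosphor screens for 6–10 h with striatal and reference-region ROIs.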

[11] = system: Nucleic Acid; test: Ratio of drug level from striatum to cerebellum of Sprague-Dawley rat at 4.5 +/- 3.6 nM after 35 mins by autoradiographic analysis in presence of dopamine D2/3 receptor antagonist raclopride; format: nucleic-acid assay; outline: as §1
[12] = system: Nucleic Acid; test: Ratio of drug level from striatum to cortex of Sprague-Dawley rat at 4.5 +/- 3.6 nM after 35 mins by autoradiographic analysis; format: ADME, tissue-based
Outline: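 In vitro autoradiography on rat brain slices. Slices were preincubated 15 min at rt in 50 mM Tris-HCl, 5 mM KCl, 2 mM CaCl2, 2 mM MgCl2, 120 mM NaCl, pH 7.4. They were then incubated 35 min at 37 °C with radioligand at about 5 nM, washed in ice-cold buffer and dipped in water. Phosphor screens were exposed 6–10 h, with manual striatal and reference-region ROIs. Values are mean SD over slides from n experiments.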

[13] = system: Nucleic Acid; test: Ratio of drug level from striatum to cortex of Sprague-Dawley rat at […] after 35 mins by autoradiographic analysis in presence of dopamine D2/3 receptor antagonist raclopride
[14] = system: Nucleic Acid; test: Ratio of drug level from striatum to cerebellum of Sprague-Dawley rat at […] after 35 mins by autoradiographic analysis in presence of dopamine D2/3 receptor antagonist raclopride; format: nucleic-acid assay
[15] = system: Nucleic Acid; test: Ratio of drug level from striatum to cortex of Sprague-Dawley rat at […] after 35 mins by autoradiographic analysis; format: ADME, tissue-based
[16] = system: Nucleic Acid; test: Ratio of drug level from striatum to cerebellum of Sprague-Dawley rat at […] after 35 mins by autoradiographic analysis; format: ADME, nucleic-acid assay
[17] = system: Nucleic Acid; test: Ratio of drug level from striatum to cortex of Sprague-Dawley rat at […] after 35 mins by autoradiographic analysis in presence of GTP; format: ADME, tissue-based
[18] = Lipophilicity, log D of the compound; format: physicochemical; conditions: octanol/water
Outline: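 Shake-flask LogD of the [18F]-labelled tracer. Activity left on the HLB cartridge was eluted with n-octanol. The eluate was vortexed 5 min at rt with an equal volume of 1 M phosphate buffer, pH 7.4, then centrifuged at 17 000g for 10 min. Organic and aqueous aliquots were gamma-counted and corrected for intact-tracer fraction by radio-TLC. Each run was in duplicate, and the mean was taken from ≥2 independent experiments.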

[19] = system: Nucleic Acid; test: Ratio of drug level from striatum to cerebellum of Sprague-Dawley rat at […] after 35 mins by autoradiographic analysis in presence of GTP; format: ADME, nucleic-acid assay
[20] = system: Nucleic Acid; test: Ratio of drug level from striatum to cerebellum of Sprague-Dawley rat at 5.8 +/- […] after 35 mins by autoradiographic analysis in presence of GTP; format: ADME, nucleic-acid assay; conditions: in vitro
[21] = system: Nucleic Acid; test: Ratio of drug level from striatum to cortex of Sprague-Dawley rat at 5.8 +/- […] after 35 mins by autoradiographic analysis in presence of dopamine D2/3 receptor antagonist raclopride; conditions: in vitro
[22] = system: Nucleic Acid; test: Ratio of drug level from striatum to cerebellum of Sprague-Dawley rat at 5.8 +/- […] after 35 mins by autoradiographic analysis in presence of dopamine D2/3 receptor antagonist raclopride; format: nucleic-acid assay; conditions: in vitro
[23] = system: Nucleic Acid; test: Ratio of drug level from striatum to cortex of Sprague-Dawley rat at 5.8 +/- […] after 35 mins by autoradiographic analysis; format: ADME, tissue-based; conditions: in vitro
[24] = system: Nucleic Acid; test: Ratio of drug level from striatum to cerebellum of Sprague-Dawley rat at 5.8 +/- […] after 35 mins by autoradiographic analysis; format: ADME, nucleic-acid assay; conditions: in vitro
[25] = system: Nucleic Acid; test: Ratio of drug level from striatum to cortex of Sprague-Dawley rat at 5.8 +/- […] after 35 mins by autoradiographic analysis in presence of GTP; format: ADME, tissue-based; conditions: in vitro
[26] = biological target: D(2) dopamine receptor (Rattus norvegicus, UniProt P61169); test: Displacement of dopamine/[3-H]domperidone from high-affinity state of rat D2L receptor
Chain of D(2) dopamine receptor (Rattus norvegicus, UniProt P61169) (P61169 whole entry): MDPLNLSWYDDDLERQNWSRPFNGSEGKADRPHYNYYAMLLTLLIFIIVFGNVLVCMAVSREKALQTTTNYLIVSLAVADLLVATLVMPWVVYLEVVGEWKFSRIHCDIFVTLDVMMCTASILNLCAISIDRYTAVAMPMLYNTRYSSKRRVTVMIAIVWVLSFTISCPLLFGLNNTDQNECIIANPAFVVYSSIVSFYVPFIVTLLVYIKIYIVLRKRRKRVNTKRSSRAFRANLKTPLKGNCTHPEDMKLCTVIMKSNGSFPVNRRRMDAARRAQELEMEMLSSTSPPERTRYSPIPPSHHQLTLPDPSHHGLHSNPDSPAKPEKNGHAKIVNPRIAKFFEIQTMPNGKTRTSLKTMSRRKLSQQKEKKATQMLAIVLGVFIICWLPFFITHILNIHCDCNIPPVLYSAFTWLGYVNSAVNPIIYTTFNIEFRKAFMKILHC

Chain of D(1A) dopamine receptor (P21728 whole entry): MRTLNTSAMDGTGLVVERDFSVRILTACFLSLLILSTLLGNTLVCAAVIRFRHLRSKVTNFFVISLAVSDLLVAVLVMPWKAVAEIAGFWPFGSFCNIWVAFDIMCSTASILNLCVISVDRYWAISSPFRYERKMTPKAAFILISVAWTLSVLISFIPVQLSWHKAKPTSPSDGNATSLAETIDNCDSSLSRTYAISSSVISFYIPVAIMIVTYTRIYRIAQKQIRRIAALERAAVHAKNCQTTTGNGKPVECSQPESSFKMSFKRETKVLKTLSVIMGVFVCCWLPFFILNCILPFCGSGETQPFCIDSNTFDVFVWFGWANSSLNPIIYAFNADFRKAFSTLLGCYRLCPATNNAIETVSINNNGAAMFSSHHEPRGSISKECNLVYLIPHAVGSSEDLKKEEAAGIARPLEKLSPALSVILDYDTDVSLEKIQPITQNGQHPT
Chain of D(3) dopamine receptor (P35462 whole entry): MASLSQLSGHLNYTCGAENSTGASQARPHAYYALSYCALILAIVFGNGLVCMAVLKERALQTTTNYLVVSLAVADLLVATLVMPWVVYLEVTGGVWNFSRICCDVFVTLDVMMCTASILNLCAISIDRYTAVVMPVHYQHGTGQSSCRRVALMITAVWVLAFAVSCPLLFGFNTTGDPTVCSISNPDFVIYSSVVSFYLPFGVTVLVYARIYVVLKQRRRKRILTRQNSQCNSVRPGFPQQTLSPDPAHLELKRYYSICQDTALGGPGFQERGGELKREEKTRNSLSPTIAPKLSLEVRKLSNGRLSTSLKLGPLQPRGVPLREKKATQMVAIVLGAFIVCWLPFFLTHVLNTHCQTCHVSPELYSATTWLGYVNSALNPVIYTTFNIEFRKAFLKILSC
Chain of D(1B) dopamine receptor (P21918 whole entry): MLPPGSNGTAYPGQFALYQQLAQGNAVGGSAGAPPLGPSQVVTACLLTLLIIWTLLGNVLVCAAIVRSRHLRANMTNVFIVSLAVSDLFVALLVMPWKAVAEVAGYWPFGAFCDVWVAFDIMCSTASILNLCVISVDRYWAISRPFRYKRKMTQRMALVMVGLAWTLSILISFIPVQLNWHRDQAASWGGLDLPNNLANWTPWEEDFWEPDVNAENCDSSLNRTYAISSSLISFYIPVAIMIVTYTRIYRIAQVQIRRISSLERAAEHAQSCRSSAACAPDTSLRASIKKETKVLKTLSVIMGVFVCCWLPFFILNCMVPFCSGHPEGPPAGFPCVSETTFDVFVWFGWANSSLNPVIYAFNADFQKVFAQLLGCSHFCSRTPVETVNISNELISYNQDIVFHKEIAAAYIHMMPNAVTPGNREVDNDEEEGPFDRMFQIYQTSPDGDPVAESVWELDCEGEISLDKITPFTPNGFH
T1 sequence (P14416 whole entry): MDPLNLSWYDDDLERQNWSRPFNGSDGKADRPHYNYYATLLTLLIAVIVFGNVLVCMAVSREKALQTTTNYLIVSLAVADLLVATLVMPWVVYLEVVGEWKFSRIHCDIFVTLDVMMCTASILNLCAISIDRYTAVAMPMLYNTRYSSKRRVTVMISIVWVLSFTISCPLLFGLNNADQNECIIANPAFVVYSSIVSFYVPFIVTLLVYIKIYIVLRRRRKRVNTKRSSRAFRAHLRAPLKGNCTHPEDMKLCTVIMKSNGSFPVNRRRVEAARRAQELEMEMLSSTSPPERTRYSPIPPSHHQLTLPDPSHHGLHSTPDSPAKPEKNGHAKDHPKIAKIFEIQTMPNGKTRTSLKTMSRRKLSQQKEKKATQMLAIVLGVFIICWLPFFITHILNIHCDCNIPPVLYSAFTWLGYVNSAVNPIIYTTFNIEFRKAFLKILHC

Row | Structure (SMILES) | EC50 [1] [nM] | Ki ([2]; read-out: Ki) [nM] | Ki ([3]; read-out: Ki) [nM] | Ki ([4]; read-out: Ki) [nM] | Ki ([4]; read-out: pKi (converted)) [nM] | Ki ([5]; read-out: Ki) [nM] | Ki ([6]; read-out: Ki) [nM] | Ki ([6]; read-out: pKi (converted)) [nM] | Ratio Ki [9] | Ki ([2]; read-out: pKi (converted)) [nM] | Ki ([8]; read-out: Ki) [nM] | Ki ([8]; read-out: pKi (converted)) [nM] | other results
1 | Oc1ccc2c(c1)O[C@@H](CNCCN1CCN(c3ccc(OCCF)cc3)CC1)CC2 | 0.158 | 9700 | 27.7 | 10 | 8.71 | 252 | 235 | 219 | > 100 |  |  |  | Ki ([3]; read-out: pKi (converted)): 22.9 nM; Ki ([5]; read-out: pKi (converted)): 234 nM; Ki ([7]; read-out: Ki): 6.67 nM; Ki ([7]; read-out: pKi (converted)): 5.01 nM; inhibition [8]: inactive
2 | Oc1ccc2c(c1)O[C@@H](CNCc1ccc(OCCCC[18F])cc1)CC2 |  |  |  |  |  |  |  |  |  |  |  |  | Ratio [10]: 1.05; Ratio [11]: 1.04; Ratio [12]: 1.16; Ratio [13]: 1.03; Ratio [14]: 1.1; Ratio [15]: 1.68; Ratio [16]: 1.85; Ratio [17]: 1.13; logD [18]: 2.45; Ratio [19]: 1.2
3 | Oc1ccc2c(c1)O[C@@H](CN1CCN(c3ccc(OCCF)cc3)CC1)CC2 |  | 19700 | 131 | 39.4 | 37.2 |  |  |  | > 100 |  |  |  | Ki ([3]; read-out: pKi (converted)): 47.9 nM; inhibition [5]: inactive; inhibition [6]: inactive; inhibition [7]: inactive; inhibition [8]: inactive
4 | Oc1ccc2c(c1)O[C@@H](CNCc1ccccc1)CC2 |  | 3830 |  |  |  |  |  |  |  | 3720 | 7250 |  | 
5 | Oc1ccc2c(c1)O[C@@H](CNCCN1CCN(c3ccc(I)cc3)CC1)CC2 | 1.58 | 3480 | 9.7 | 23 | 21.9 | 131 | 80.5 | 66.1 | > 100 |  | 3960 | 3890 | 
6 | Oc1ccc2c(c1)O[C@@H](CNCc1cccc(I)c1)CC2 | 0.0316 | 4640 | 0.97 | 7.87 | 2.88 | 30.8 | 72.9 | 33.9 | > 100 | 4570 | 4290 | 3890 | Ki ([5]; read-out: pKi (converted)): 28.8 nM; Ki ([7]; read-out: Ki): 2.06 nM; Ki ([7]; read-out: pKi (converted)): 1.02 nM
7 | CCCCCCNC[C@H]1CCc2ccc(O)cc2O1 | 0.0501 | 27700 | 5.7 | 547 | 19.1 |  |  |  |  | 2750 | 10900 | 10500 | Ki ([3]; read-out: pKi (converted)): 5.01 nM
8 | Oc1ccc2c(c1)O[C@@H](CNCCN1CCN(c3ccc(OCC[18F])cc3)CC1)CC2 |  |  |  |  |  |  |  |  |  |  |  |  | Ratio [20]: 1.67; Ratio [21]: 1.2; Ratio [22]: 1.65; Ratio [23]: 1.9; Ratio [24]: 2.64; logD [18]: 1.48; Ratio [25]: 1.48
9 | Oc1ccc2c(c1)O[C@@H](CNCc1ccccc1I)CC2 |  |  |  | 1.79 | 1.66 | 166 | 51.2 | 29.5 | > 100 |  | 436 | 417 | Ki ([5]; read-out: pKi (converted)): 83.2 nM; Ki ([7]; read-out: Ki): 0.68 nM; Ki ([7]; read-out: pKi (converted)): 0.162 nM
10 | Oc1ccc2c(c1)O[C@@H](CN1CCN(c3ccc(I)cc3)CC1)CC2 |  | 17800 | 14.3 | 24.2 |  |  |  |  | > 100 | 17400 | 46500 |  | inhibition [5]: inactive; inhibition [6]: inactive; inhibition [7]: inactive
11 | CCCN1CCO[C@@H]2c3cc(O)ccc3CC[C@H]21 [NAXAGOLIDE HYDROCHLORIDE] |  |  |  |  |  |  |  |  |  |  |  |  | Ki [26]: 0.6 nM

More lines, main results first:

Row | EC50 [1] [nM] | Ki ([2]; read-out: Ki) [nM] | Ki ([3]; read-out: Ki) [nM] | Ki ([4]; read-out: Ki) [nM] | Ki ([4]; read-out: pKi (converted)) [nM] | Ki ([5]; read-out: Ki) [nM] | Ki ([6]; read-out: Ki) [nM] | Ki ([6]; read-out: pKi (converted)) [nM] | Ratio Ki [9] | Ki ([2]; read-out: pKi (converted)) [nM] | Ki ([8]; read-out: Ki) [nM] | Ki ([8]; read-out: pKi (converted)) [nM] | Structure (SMILES) | other results
12 | 0.398 | 2890 | 32.1 | 12.1 |  | 92.7 | 80.5 | 61.7 | > 100 | 2450 | 6910 | 6610 | Oc1ccc2c(c1)O[C@@H](CNCc1ccc(OCCCCF)cc1)CC2 | Ki ([5]; read-out: pKi (converted)): 91.2 nM; Ki ([7]; read-out: Ki): 5.6 nM
13 |  |  |  | 33 |  | 452 | 156 | 145 | > 100 |  | 1160 |  | Oc1ccc2c(c1)O[C@@H](CNCc1ccccc1OCCCCF)CC2 | 
14 |  |  | 1.59 | 13.9 | 5.62 |  |  |  |  | 3550 | 8670 | 8130 | Oc1ccc2c(c1)O[C@@H](CNCc1ccc(I)cc1)CC2 | Ki ([3]; read-out: pKi (converted)): 1.55 nM

Reference: ChEMBL document CHEMBL3112461, “Synthesis and characterization of a novel series of agonist compounds as potential radiopharmaceuticals for imaging dopamine D₂/₃ receptors in their high-affinity state” (J Med Chem, 2014)
